Series [1] deals with LoVo. Description: The compound was tested in vitro for cytotoxic activity against Doxorubicin resistant LoVo/Dx human colon adenocarcinoma cell line. It counts as functional, cell-based. The method in brief: (§1)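 LoVo and doxorubicin-resistant LoVo/Dx monolayers grown in Ham's F-12 with 10% fetal calf serum, penicillin/streptomycin, L-glutamine and MEM vitamins, 37 °C, 5% CO2. Log-phase cells seeded at 0.02×10^6 cells/mL. Exposure 72 h. Growth measured by cellular protein content. EC50 is the concentration giving 50% growth inhibition. At least five runs, mean ± SEM.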

The next series has as its system L1210. Description: The compound was tested in vitro for cytotoxic activity against L1210 Murine leukemia cell line. It counts as functional, cell-based. The settings on record: Mus musculus. The method in brief:
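Murine L1210 leukemia cells grown in suspension in RPMI 1640 with 5% fetal calf serum and penicillin/streptomycin, 37 °C, 5% CO2, passaged every 2–3 days. Log-phase cells seeded at 0.05×10^6 cells/mL. Exposure 48 h. Growth read by cellular protein content. EC50 is the concentration giving 50% growth inhibition. At least five runs, mean ± SEM.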

Series [2] relates to LoVo. Description: The compound was tested in vitro for cytotoxic activity against sensitive LoVo human colon adenocarcinoma cell line. It counts as functional, cell-based. The method in brief:
as §1

The test system of series [3] is Mus musculus. In words: The compound was tested for anti tumor activity against P388 Murine Leukemia (%T/C = ratio of survival time of the treated to the control mice) at 0.19 mg/kg. It counts as functional. The method in brief:
(§2)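 P388 leukemia cells, 10^6 per mouse, given ip on day 0 to (BALB/c × DBA/2) F1 hybrid mice; line kept by ip passage in DBA/2 mice. Groups of 6 treated and 12 control mice. %T/C = mean survival time of treated / control × 100; ≥125 taken as significant.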

In series [4] the test system is Mus musculus. Description: The compound was tested for anti tumor activity against P388 Murine Leukemia (%T/C = ratio of survival time of the treated to the control mice) at 0.39 mg/kg. It counts as functional. The method in brief:
as §2

Series [5] has as its system Mus musculus. In words: The compound was tested for anti tumor activity against P388 Murine Leukemia (%T/C = ratio of survival time of the treated to the control mice) at 0.78 mg/kg. It counts as functional. The method in brief:
as §2

In series [6] the test system is Mus musculus. In words: The compound was tested for anti tumor activity against P388 Murine Leukemia (%T/C = ratio of survival time of the treated to the control mice) at 1.56 mg/kg. In kind it is functional. The method in brief: as §2
In series [7] the test system is Mus musculus. Description: The compound was tested for anti tumor activity against P388 Murine Leukemia (%T/C = ratio of survival time of the treated to the control mice) at 3.12 mg/kg. It counts as functional. The method in brief:
as §2

The species entered for series [8] is Mus musculus. In words: The compound was tested for toxicity (number of toxic deaths/total number of mice 7 days after the day 5 injection); 0/6. In kind it is organism-based. The settings on record: in vivo, 168 h.
Series [9] in a line: Resistance Index is the ratio of EC50 of LoVo/Dx cell line and EC50 of LoVo cell line. It counts as functional.
For series [10], the species on record is Mus musculus. In words: The compound was tested for toxicity (number of toxic deaths/total number of mice 7 days after the day 5 injection); 6/6. In kind it is organism-based. The settings on record: in vivo, 168 h.
The species entered for series [11] is Mus musculus. In words: The compound was tested for toxicity (number of toxic deaths/total number of mice 7 days after the day 5 injection); 1/6. The settings on record: in vivo, 168 h. It counts as organism-based.

pEC50: −log10 of the molar value.

With `CN(C)CCn1c(=O)c2ccc(NCCNCCO)c3c(=O)c4ccccc4n(c1=O)c23.Cl`, the values for the pEC50 in the series on LoVo [1], in the series with L1210 and with LoVo [2] were 6.64, 8.35 and 7.52, respectively. In addition, the T/C (commonly the result in the treated group divided by that in the control group, in per cent) is listed as 189% with Mus musculus [3]; 244% with Mus musculus [4]; 233% with Mus musculus [5]; 167% in the series with Mus musculus [6]; 70% in the series on Mus musculus [7]. The Toxicity was 0 in the series listed under Mus musculus [8] and 6 in the series filed under Mus musculus [10]. Further, the Resistance index in series [9] is given as 7.7.
Regarding `CN(C)CCn1c(=O)c2ccc(NCCN3CCNCC3)c3c(=O)c4ccccc4n(c1=O)c23.Cl`, the pEC50 (as a rule, −log10 of the EC50, conventionally taken in molar units) is 6.00 in the series on LoVo [1], 6.68 in the series with L1210 and 6.07 in the series with LoVo [2]. Also, the Resistance index in series [9] was found to be 1.2.
For `CN(C)CCCNc1ccc2c(=O)n(CCN(C)C)c(=O)n3c4ccccc4c(=O)c1c23.Cl` the same measures were 6.80, 7.20, 6.72 and 0.8.
On the same counts, the results for `Cl.O=C1c2ccccc2C(=O)c2c(NCCNCCO)ccc(NCCNCCO)c21` are 4.43, 6.46, 6.19 and 57.5.
For `CCN(CC)CCNc1ccc2c(=O)n(CCN(C)C)c(=O)n3c4ccccc4c(=O)c1c23.Cl`, the pEC50 with LoVo [1] is 7.00; with L1210 it was 7.28; with LoVo [2], 7.28. Moreover, the Resistance index in series [9] worked out at 1.9.
In the series on L1210, `CN(C)CCNc1ccc2c(=O)n(CCN(C)C)c(=O)n3c4ccccc4c(=O)c1c23.Cl` showed a pEC50 of 8.66. Also, the T/C in the series with Mus musculus [3] came out at 166%; in the series with Mus musculus [4], 222%; in the series with Mus musculus [5], 222%; in the series on Mus musculus [6], 100%; in the series on Mus musculus [7] it was 70%. For the same compound, the Toxicity in the series filed under Mus musculus [8] is recorded as 0; in the series listed under Mus musculus [11] it was 1; in the series listed under Mus musculus [10], 6.
On to `CN(C)CCn1c(=O)c2ccc(Cl)c3c(=O)c4ccccc4n(c1=O)c23.Cl`, for which the pEC50 is 5.85 in the series on LoVo [1], 6.30 in the series on L1210 and 5.92 with LoVo [2]. Also, in series [9], the Resistance index amounted to 1.2.

The values above are taken from ChEMBL document CHEMBL1128520, “Synthesis of (dialkylamino)alkyl-disubstituted pyrimido[5,6,1- de]acridines, a novel group of anticancer agents active on a multidrug resistant cell line” (J Med Chem, 1995).
